In ChEMBL document CHEMBL1128459, “Characterization of potent and selective antagonists at postsynaptic 5-HT1A receptors in a series of N4-substituted arylpiperazines” (J Med Chem, 1995):

Key:
[1] = Ratio of MED (agonist) to that of MED (antagonist) values.; type: functional
Procedure, shortened: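 The MED for inducing hypothermia alone was divided by the MED for blocking 8-OH-DPAT (0.16 mg/kg sc) hypothermia. Both MEDs came from sc dosing in male Wistar rats and were tested against vehicle by ANOVA with Dunnett's test, P < 0.05.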

[2] = molecular target: T1, 5-hydroxytryptamine receptor 1A (Rattus norvegicus, UniProt P19327); experiment: Binding affinity at 5-hydroxytryptamine 1A receptor
T1 sequence (P19327 whole entry): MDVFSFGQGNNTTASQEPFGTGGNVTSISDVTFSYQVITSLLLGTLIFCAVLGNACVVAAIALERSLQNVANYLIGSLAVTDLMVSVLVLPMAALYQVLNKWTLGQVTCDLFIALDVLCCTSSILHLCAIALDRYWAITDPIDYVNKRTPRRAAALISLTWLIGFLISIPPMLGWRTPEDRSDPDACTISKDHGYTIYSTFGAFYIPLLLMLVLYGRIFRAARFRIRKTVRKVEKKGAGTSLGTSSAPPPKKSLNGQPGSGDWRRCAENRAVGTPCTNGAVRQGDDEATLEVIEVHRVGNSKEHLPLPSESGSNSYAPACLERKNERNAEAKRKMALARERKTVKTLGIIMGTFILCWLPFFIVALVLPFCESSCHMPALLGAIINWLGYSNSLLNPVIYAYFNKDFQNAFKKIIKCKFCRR
Procedure, shortened: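 Rat hippocampal membranes (1/100 wt/vol) in 50 mM Tris pH 7.7 with 4 mM CaCl2, 0.1% ascorbic acid and pargyline. Membranes were spun at 25000g, preincubated 30 min at 37 °C and respun, then incubated with 0.4 nM [3H]-8-OH-DPAT for 30 min at 25 °C. 5-HT defined nonspecific binding, and samples were filtered on PEI-soaked GF/B. IC50 came from regression; pKi = −log[IC50/(1+[L]/Kd)].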

[3] = molecular target: D(2) dopamine receptor (Rattus norvegicus) (UniProt P61169); experiment: Inhibitory activity against methyl-phenidate-induced gnawing at dopamine receptor D2 in rat
Procedure, shortened: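 Male Wistar rats (200-220 g) received the test drug sc in water (1.0 mL/kg), then methylphenidate 40.0 mg/kg ip 30 min later. Observation began 30 min after that. Gnawing bouts were counted in 10 s per minute (maximum 10) by a blinded observer.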

Rattus norvegicus [4] = experiment: Minimum effective agonist dose administered subcutaneously; type: functional; settings: sc, read-out: MED
Procedure, shortened: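 Male Wistar rats (200-220 g) were given the test drug alone sc in water (1.0 mL/kg), with vehicle reinjected at 30 min. Rectal temperature change from basal was measured 60 min after the first injection. MED for hypothermia was set against vehicle by ANOVA with Dunnett's test, P < 0.05.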

Rattus norvegicus [5] = species on record: Rattus norvegicus; experiment: Maximum antagonist effect (% effect) expressed relative to 8-hydroxy-DPAT (100%); type: functional
Procedure, shortened: (§1)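 In the rat rectal-temperature model (sc dosing, 8-OH-DPAT 0.16 mg/kg sc for antagonism), the maximal percentage of induced hypothermia (agonist) and of block of 8-OH-DPAT hypothermia (antagonist) was recorded. Each value is given with the dose at which it was reached.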

Rattus norvegicus [6] = experiment: Compound after subcutaneous administration was evaluated for antagonist activity against hypothermia induced by 8-hydroxy -DPAT in rat; type: functional; settings: sc, read-out: ID50 (the source's name)
Procedure, shortened: (§2)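 Male Wistar rats (200-220 g) had rectal temperature taken, then received the test drug sc in distilled water (1.0 mL/kg). After 30 min they got 8-OH-DPAT 0.16 mg/kg sc, and temperature was remeasured 30 min later. Change from basal was scored.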

Rattus norvegicus [7] = experiment: Minimum effective antagonist dose administered subcutaneously; type: functional; settings: sc, read-out: MED; procedure, shortened: as §2
Rattus norvegicus [8] = species on record: Rattus norvegicus; experiment: Maximum agonist effect (% effect) expressed relative to 8-hydroxy-DPAT (100%); type: functional; procedure, shortened: as §1
[9] = molecular target: 5-hydroxytryptamine receptor 1B (Rattus norvegicus, UniProt P28564); experiment: Binding affinity at 5-hydroxytryptamine 1B receptor
Procedure, shortened: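 Rat frontal cortex membranes (1/40 wt/vol) were homogenized in 50 mM Tris pH 7.7 with pargyline, 4 mM CaCl2 and 0.1% ascorbic acid, then preincubated for 30 min at 37 °C. Labelled with 2.0 nM [3H]-5-HT, with 100 nM 8-OH-DPAT and 100 nM mesulergine masking 5-HT1A/5-HT2A sites; 5-CT defined nonspecific binding.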

[10] = molecular target: Serotonin 1a (5-HT1a) receptor/Adrenergic receptor alpha-1 (Rattus norvegicus) (UniProt P15823+P23944+P43140+P19327); experiment: Ki ratio measured as the Ki values of alpha-1 adrenergic receptor to that of 5-hydroxytryptamine 1A receptor; type: protein assay
[11] = molecular target: D(2) dopamine receptor (Rattus norvegicus) (UniProt P61169)
[12] = molecular target: T2, Adrenergic receptor alpha-1 (Rattus norvegicus, UniProt P15823+P23944+P43140); experiment: In vitro binding affinity towards Alpha-1 adrenergic receptor in rat cortex was determined using [3H]prazosin as radioligand
T2 sequence (P15823 whole entry): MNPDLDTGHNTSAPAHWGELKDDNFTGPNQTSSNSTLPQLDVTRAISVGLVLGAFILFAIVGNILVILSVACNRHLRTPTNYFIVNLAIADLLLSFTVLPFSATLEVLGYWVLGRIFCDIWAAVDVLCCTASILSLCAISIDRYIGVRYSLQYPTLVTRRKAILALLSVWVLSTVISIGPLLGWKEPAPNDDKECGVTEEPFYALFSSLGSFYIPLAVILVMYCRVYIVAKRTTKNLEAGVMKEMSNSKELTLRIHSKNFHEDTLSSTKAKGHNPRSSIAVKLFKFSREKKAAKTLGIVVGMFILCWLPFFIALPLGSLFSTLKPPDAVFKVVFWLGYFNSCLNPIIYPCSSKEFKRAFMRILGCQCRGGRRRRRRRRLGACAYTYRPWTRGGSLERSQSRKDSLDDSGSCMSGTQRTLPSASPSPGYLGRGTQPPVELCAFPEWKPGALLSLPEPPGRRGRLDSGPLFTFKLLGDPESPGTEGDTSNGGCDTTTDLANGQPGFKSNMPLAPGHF
T2 sequence (P23944 whole entry): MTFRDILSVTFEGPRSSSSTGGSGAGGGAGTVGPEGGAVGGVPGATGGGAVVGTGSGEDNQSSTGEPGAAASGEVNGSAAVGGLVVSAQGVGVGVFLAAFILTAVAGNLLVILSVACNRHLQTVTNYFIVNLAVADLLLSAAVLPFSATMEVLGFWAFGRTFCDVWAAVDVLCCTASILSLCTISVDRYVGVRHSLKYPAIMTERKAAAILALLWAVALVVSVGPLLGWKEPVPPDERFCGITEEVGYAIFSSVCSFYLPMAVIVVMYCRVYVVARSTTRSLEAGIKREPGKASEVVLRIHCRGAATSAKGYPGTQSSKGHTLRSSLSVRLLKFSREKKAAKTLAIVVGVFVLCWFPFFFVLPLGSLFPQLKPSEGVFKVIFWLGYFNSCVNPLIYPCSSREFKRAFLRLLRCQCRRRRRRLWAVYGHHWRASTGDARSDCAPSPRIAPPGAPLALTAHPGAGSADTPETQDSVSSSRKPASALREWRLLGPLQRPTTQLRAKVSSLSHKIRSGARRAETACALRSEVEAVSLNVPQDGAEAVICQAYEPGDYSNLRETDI
T2 sequence (P43140 whole entry): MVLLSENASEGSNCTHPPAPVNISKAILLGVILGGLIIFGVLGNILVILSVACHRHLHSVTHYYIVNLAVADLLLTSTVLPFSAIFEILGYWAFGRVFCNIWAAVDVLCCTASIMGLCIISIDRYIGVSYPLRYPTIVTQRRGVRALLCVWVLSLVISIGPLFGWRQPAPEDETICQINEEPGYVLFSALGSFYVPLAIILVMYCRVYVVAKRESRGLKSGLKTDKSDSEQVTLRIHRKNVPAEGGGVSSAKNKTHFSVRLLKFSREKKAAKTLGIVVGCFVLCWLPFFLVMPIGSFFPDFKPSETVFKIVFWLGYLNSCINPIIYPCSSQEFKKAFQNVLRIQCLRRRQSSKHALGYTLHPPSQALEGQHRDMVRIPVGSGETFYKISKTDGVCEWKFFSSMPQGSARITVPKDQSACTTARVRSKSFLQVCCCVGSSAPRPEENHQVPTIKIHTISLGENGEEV
Procedure, shortened: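 Rat frontal cortex membranes (1/80 wt/vol), no preincubation, in 50 mM Tris pH 7.6 with 4 mM CaCl2 and 0.1% ascorbic acid. Ligand 0.2 nM [3H]prazosin, with phentolamine for nonspecific binding. Incubation 60 min at 25 °C, then filtration. IC50 obtained by regression and converted to pKi with radioligand Kd from saturation experiments.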

D(2) dopamine receptor [13] = molecular target: T3, D(2) dopamine receptor (Rattus norvegicus, UniProt P61169); experiment: In vitro binding affinity towards Dopamine receptor D2 in rat striatum was determined using [3H]spiperone as radioligand; type: tissue-based
Procedure, shortened: (§3)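 Rat striatal membranes (1/300 wt/vol), no preincubation, in 50 mM Tris pH 7.4 with CaCl2, ascorbic acid, 5 mM KCl, 1 mM MgCl2 and 120 mM NaCl. Ligand 0.2 nM [3H]spiperone, with 100 nM ketanserin masking 5-HT2A sites; raclopride defined nonspecific binding. Incubation 30 min at 37 °C, then filtration. pKi derived from regression-based IC50.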

D(2) dopamine receptor [14] = molecular target: T3, D(2) dopamine receptor; experiment: In vitro binding affinity towards Dopamine receptor D2 in rat striatum was determined using [3H]-spiperone as radioligand; type: tissue-based; procedure, shortened: as §3

5-hydroxytryptamine receptor 1B, sequence (P28564 whole entry): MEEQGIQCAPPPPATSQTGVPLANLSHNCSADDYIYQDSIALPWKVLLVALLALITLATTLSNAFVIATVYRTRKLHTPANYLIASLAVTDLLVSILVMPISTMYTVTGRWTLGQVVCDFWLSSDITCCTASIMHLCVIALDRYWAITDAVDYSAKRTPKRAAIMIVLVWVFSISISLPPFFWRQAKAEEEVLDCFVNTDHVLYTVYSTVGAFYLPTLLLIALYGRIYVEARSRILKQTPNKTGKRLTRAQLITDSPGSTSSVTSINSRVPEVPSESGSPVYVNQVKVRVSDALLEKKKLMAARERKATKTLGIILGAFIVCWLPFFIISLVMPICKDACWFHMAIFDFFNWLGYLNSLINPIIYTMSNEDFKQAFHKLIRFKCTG
T3 sequence (P61169 whole entry): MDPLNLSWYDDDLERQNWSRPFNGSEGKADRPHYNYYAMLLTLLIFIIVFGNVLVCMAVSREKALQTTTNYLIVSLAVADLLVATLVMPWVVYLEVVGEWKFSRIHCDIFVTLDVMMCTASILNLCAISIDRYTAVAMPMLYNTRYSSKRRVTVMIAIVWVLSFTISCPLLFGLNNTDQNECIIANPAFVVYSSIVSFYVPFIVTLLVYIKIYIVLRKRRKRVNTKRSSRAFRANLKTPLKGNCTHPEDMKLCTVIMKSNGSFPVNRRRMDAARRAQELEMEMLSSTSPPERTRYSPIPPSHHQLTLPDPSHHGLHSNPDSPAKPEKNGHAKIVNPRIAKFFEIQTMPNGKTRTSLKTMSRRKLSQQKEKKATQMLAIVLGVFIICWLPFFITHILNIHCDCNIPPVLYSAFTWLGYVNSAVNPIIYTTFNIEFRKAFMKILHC
D(2) dopamine receptor (Rattus norvegicus), sequence (P61169 whole entry): as above

SMILES	Ratio [1]	Ki [2] [nM]	ID50 [3] [mg/kg]	minimal effective dose (Rattus norvegicus [4]) [mg/kg]	Max effect (Rattus norvegicus [5]) [%]	ED50 (Rattus norvegicus [6]) [mg/kg]	minimal effective dose (Rattus norvegicus [7]) [mg/kg]	Max effect (Rattus norvegicus [8]) [%]	Ki [9] [nM]	Ki ratio [10]	ID50 [11] [mg/kg]	Log Ki [12]	Ki (D(2) dopamine receptor [13]) [nM]	Ki (D(2) dopamine receptor [14]) [nM]
c1ccc2c(c1)CCC2CCN1CCN(c2cccc3c2OCCO3)CC1 (configuration not stated)	> 63.5	1.58	> 40	> 40	94	1.29	0.63	19						
c1ccc2c(c1)CC2CCCN1CCN(c2cccc3ccoc23)CC1 (configuration not stated)	4	2.82	40	10	47	2.5	2.5	46	1410					
c1ccc2c(c1)CC(N1CCN(c3cccc4c3OCCCO4)CC1)C2	2			10	51	5.18	5	72	1410	55	> 40	-6.68	195	
c1ccc2c(c1)CC2CCN1CCN(c2cccc3ccoc23)CC1 (configuration not stated)	> 32	1.41	> 40	> 40	91	1.12	1.25	21	1510					
c1ccc2c(c1)CC2CCN1CCN(c2cccc3c2OCCO3)CC1 (configuration not stated)	32	0.589		40	76	0.65	1.25	32		35.4	> 40	-7.66		49
c1ccc2c(c1)CC(N1CCN(c3cccc4c3OCCO4)CC1)C2	31.7			20	95	1.4	0.63	46	1780	81	> 40	-6.84		347
COc1ccccc1N1CCN(C[C@@H](C(=O)NC(C)(C)C)c2ccccc2)CC1	16			40	73	2.45	2.5	50	> 10000	35.6	> 40	-5.94		389
COc1ccccc1N1CCN(CCCCN2C(=O)c3ccccc3C2=O)CC1 [NAN-190]				5	56	97	0.63	100			10		31.6	
